This is an account of results in paper PMC11261338 (RSC Advances, 2024).

Each structure is given as a SMILES string.

Data set [1] relates to AGS (gastric adenocarcinoma) cells. As to the kind of experiment: MTT assay, IC50 against gastric cancer cells. It is filed as cell-based. Conditions: 48 h, read-out: IC50 (μM) AGS. The method, boiled down: (§1)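 Cells kept at 37 °C, 5% CO2: AGS in RPMI-1640 and C2C12 in DMEM, each with 10% FBS, 0.25 μg mL−1 amphotericin B and 25 μg mL−1 gentamicin. 5000 cells/well were seeded for 12 h, then given test compound at 1000, 100, 10, 1 and 0.1 μM for 48 h. Untreated cells served as controls.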
On the technique in general: Tetrazolium dyes change colour on reduction, which living cells bring about.

In data set [2] the test system is MCF-7 (mammary carcinoma) cells. As to the kind of experiment: MTT assay, IC50 against breast cancer cells. The class given is cell-based. Conditions: Homo sapiens, MCF7, 48 h, read-out: IC50 (μM) MCF-7. The method, boiled down:
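MCF-7 cells grown in DMEM with human insulin (10 μg mL−1), 10% FBS, amphotericin B and gentamicin at 37 °C, 5% CO2. Seeded at 5000 cells per well for 12 h, then exposed 48 h to the test compound at 0.1, 1, 10, 100 and 1000 μM, with untreated controls. PBS wash, 0.5 mg mL−1 MTT for 90 min at 37 °C, DMSO solubilisation, A570.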

Data set [3] deals with myoblast cells (C2C12). The experiment in a line: MTT cell viability of normal myoblast cells at a single concentration. It is filed as cell-based, human. Conditions: DHPM 10 μM, 48 hours. The method, boiled down: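 C2C12 myoblasts were grown in DMEM with 10% FBS, amphotericin B and gentamicin at 37 °C, 5% CO2, and seeded at 5000 cells/well for 12 h. Test compound was applied at 10 μM for 48 h. Cells were washed with PBS, given 0.5 mg mL−1 MTT in PBS for 90 min at 37 °C, and the formazan was dissolved in DMSO with 30 min agitation in the dark. A570 was read, in triplicate.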

Data set [4] deals with myoblast cells (C2C12). The experiment in a line: MTT assay, IC50 against myoblast cells. It is filed as cell-based. Conditions: C2C12, 48 h, read-out: IC50 (μM) C2C12. The method, boiled down: as §1

For orientation: IC50 means the concentration that gives 50% inhibition. Consider `CCCCCCCC/C=C\CCCCCCCCOC(=O)C1=C(C)NC(=O)NC1c1cccc(O)c1` (stereo not shown) [10c, (Z)-Octadec-9-enyl 4-(3-hydroxyphenyl)-6-methyl-2-oxo-1,2,3,4-tetrahydropyrimidine-5-carboxylate], for which the 50% inhibitory concentration (IC50) in data set [1] was determined as 12.1 ± 0.4 µM; in data set [2], 2.3 ± 0.4 µM; in data set [4], 18.4 ± 10.5 µM. Moreover, the “viability (%) of myoblast cells (C2C12)” value in data set [3] is on record as about 70%.
For `CCCCCCCC/C=C\CCCCCCCCOC(=O)C1=C(C)NC(=S)NC1c1ccccc1O` (stereo not shown) [11b, (Z)-Octadec-9-enyl 4-(2-hydroxyphenyl)-6-methyl-2-thioxo-1,2,3,4-tetrahydropyrimidine-5-carboxylate], the IC50 was 20.2 ± 2.1 µM in data set [1], 10.1 ± 1.3 µM in data set [2] and 88.5 ± 6.4 µM in data set [4].
Taken in the same sequence, the figures for `CCCCCCCC/C=C\CCCCCCCCOC(=O)C1=C(C)NC(=S)NC1c1cccc(O)c1` (stereo not shown) [11c, (Z)-Octadec-9-enyl 4-(3-hydroxyphenyl)-6-methyl-2-thioxo-1,2,3,4-tetrahydropyrimidine-5-carboxylate] were 125 ± 6.2 µM, 28.4 ± 7 µM and 446 ± 84.2 µM.
On to `CCCCCCCC/C=C\CCCCCCCCOC(=O)C1=C(C)NC(=S)NC1c1cccc(Cl)c1` (stereo not shown) [11f, (Z)-Octadec-9-enyl 4-(3-chlorophenyl)-6-methyl-2-thioxo-1,2,3,4-tetrahydropyrimidine-5-carboxylate], for which the IC50 in data set [1] stood at 146 ± 25.9 µM; in data set [2] it was 8.8 ± 8.3 µM; in data set [4] it was 307 ± 143 µM.
With `CCCCCCCC/C=C\CCCCCCCCOC(=O)C1=C(C)NC(=S)NC1c1ccc(C)cc1` (stereo not shown) [11h, (Z)-Octadec-9-enyl 6-methyl-2-thioxo-4-(p-tolyl)-1,2,3,4-tetrahydropyrimidine-5-carboxylate], the results for the IC50 in data set [1], in data set [2] and in data set [4] were 126 ± 4.6 µM, 39.2 ± 4.9 µM and 362 ± 12.6 µM, respectively.
Taken in the same sequence, the figures for `CCCCCCCC/C=C\CCCCCCCCOC(=O)C1=C(C)NC(=S)NC1c1ccc(OC)cc1` (stereo not shown) [11i, (Z)-Octadec-9-enyl 4-(4-methoxyphenyl)-6-methyl-2-thioxo-1,2,3,4-tetrahydropyrimidine-5-carboxylate] were 101.8 ± 0.6 µM, 16.4 ± 2.7 µM and 166 ± 8.9 µM.
In the same order, the values of `CCOC(=O)C1=C(C)NC(=S)NC1c1cccc(O)c1` (stereo not shown) [Monastrol, reference compound] are 40 ± 6.2 µM, 25.6 ± 7.3 µM and 35.5 ± 6.4 µM.
